Measurements from ChEMBL document CHEMBL1140960, “Synthesis of amide and urea derivatives of benzothiazole as Raf-1 inhibitor” (2008).
≈ marks a conversion by molar mass, not a printed value. Calls of active or inactive are those of the source. The calls are words filed in the database; no cut-off is given here.

Legend:
[1] = system: MDA-MB-231; assay: Antiproliferative activity against human MDA-MB-231 cells by SRB assay; type: functional
Method in brief: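 Trypsinized exponential-phase cells were plated at densities chosen for exponential growth over a 5-day assay. Cells were fixed with cold 10% TCA for 1 h at 4 °C, water-washed, stained at least 15 min with 0.1% SRB in 1% acetic acid, and rinsed with 1% acetic acid. Bound dye was solubilized in 10 mM unbuffered Tris base and OD read at 540 nm.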

[2] = system: SK-HEP1; assay: Antiproliferative activity against human SKHEP1 cells by SRB assay; type: functional
Method in brief: (§1)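 Cells from exponential-phase cultures were trypsinized, counted and plated. Fixation used cold 10% TCA for 1 h at 4 °C, then water washes. Staining was 0.1% SRB in 1% acetic acid for at least 15 min, followed by 1% acetic acid rinses. Dye was solubilized in 10 mM unbuffered Tris base and absorbance read at 540 nm.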

[3] = system: NUGC-3; assay: Antiproliferative activity against human NUGC3 cells by SRB assay; type: functional; method in brief: as §1
[4] = molecular target: RAF proto-oncogene serine/threonine-protein kinase (Homo sapiens) (UniProt P04049); assay: Inhibition of Raf1 at 50 uM by liquid scintillation counting
Method in brief: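 Raf-1 and its substrate MEK were diluted together in buffer (20 mM MOPS pH 7.2, 25 mM β-glycerol phosphate, 5 mM EGTA, 1 mM orthovanadate, 1 mM DTT), with compound in 1% final DMSO. Reaction was started with [γ-33P]ATP (1000–3000 dpm/pmol) and run at 32 °C, usually 22 min. Samples went to phosphocellulose mats, were washed with 1% phosphoric acid and counted by scintillation; % inhibition is the mean of three experiments.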

RAF proto-oncogene serine/threonine-protein kinase (Homo sapiens), sequence (P04049 whole entry): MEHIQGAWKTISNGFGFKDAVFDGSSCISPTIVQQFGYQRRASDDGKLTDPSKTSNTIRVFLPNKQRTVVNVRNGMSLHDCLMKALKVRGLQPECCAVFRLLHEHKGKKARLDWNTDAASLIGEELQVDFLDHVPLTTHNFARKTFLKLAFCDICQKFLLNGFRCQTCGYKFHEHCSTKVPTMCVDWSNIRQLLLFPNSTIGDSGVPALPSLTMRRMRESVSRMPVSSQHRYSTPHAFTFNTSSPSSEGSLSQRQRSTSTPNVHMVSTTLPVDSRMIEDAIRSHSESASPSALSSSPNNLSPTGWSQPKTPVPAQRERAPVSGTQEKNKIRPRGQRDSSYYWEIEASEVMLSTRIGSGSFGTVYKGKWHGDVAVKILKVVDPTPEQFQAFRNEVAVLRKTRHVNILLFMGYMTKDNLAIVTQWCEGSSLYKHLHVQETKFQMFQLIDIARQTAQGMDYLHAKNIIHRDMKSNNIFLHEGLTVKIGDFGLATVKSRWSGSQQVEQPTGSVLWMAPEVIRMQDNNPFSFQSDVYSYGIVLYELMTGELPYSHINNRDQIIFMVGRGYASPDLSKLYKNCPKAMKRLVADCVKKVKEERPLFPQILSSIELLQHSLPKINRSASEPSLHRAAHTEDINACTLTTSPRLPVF

Structure (SMILES)	GI50 [1]	GI50 [2]	GI50 [3]	inhibition [4]	Activity [4]
COc1ccc(NC(=O)Nc2nc3ccc(F)cc3s2)cc1	> 10 mg/L	> 10 mg/L	> 10 mg/L	–	–
Cc1ccc(C(=O)Nc2nc3cc(C)cc(C)c3s2)cc1	0.44 mg/L (≈ 1.48 µM)	2.17 mg/L (≈ 7.32 µM)	2.37 mg/L (≈ 8 µM)	–	–
O=C(Nc1cccc([N+](=O)[O-])c1)Nc1nc2ccc(F)cc2s1	0.89 mg/L (≈ 2.68 µM)	1.96 mg/L (≈ 5.9 µM)	0.83 mg/L (≈ 2.5 µM)	7.9%	–
COc1ccc(C(=O)Nc2nc3c(OC)cccc3s2)cc1	1.25 mg/L (≈ 3.98 µM)	2.11 mg/L (≈ 6.71 µM)	3.46 mg/L (≈ 11 µM)	7.8%	–
Cc1ccc2nc(NC(=O)Nc3cccc([N+](=O)[O-])c3)sc2c1	> 10 mg/L	> 10 mg/L	> 10 mg/L	–	–
O=C(Nc1nc2ccc(F)cc2s1)Nc1ccccc1F	> 10 mg/L	> 10 mg/L	> 10 mg/L	–	–
COc1cccc2sc(NC(=O)c3ccc(C(F)(F)F)cc3)nc12	> 10 mg/L	> 10 mg/L	> 10 mg/L	–	–
COc1ccc2sc(NC(=O)c3ccc(C)cc3)nc2c1	> 10 mg/L	> 10 mg/L	> 10 mg/L	–	–
O=C(Nc1cccc([N+](=O)[O-])c1)Nc1nc2ccc(Cl)cc2s1	0.82 mg/L (≈ 2.35 µM)	2.21 mg/L (≈ 6.34 µM)	1.03 mg/L (≈ 2.95 µM)	–	inactive
O=C(Nc1nc2ccc(C(F)(F)F)cc2s1)c1ccc([N+](=O)[O-])cc1	> 10 mg/L	> 10 mg/L	> 10 mg/L	–	–
Cc1cc(C)c2sc(NC(=O)c3ccc(C#N)cc3)nc2c1	0.48 mg/L (≈ 1.56 µM)	1.18 mg/L (≈ 3.84 µM)	0.62 mg/L (≈ 2.02 µM)	–	inactive
COc1ccc(C(=O)Nc2nc3cc(C)cc(C)c3s2)cc1	1.03 mg/L (≈ 3.3 µM)	> 10 mg/L	> 10 mg/L	–	–
COc1cccc2sc(NC(=O)c3ccc(C)cc3)nc12	0.86 mg/L (≈ 2.88 µM)	2.01 mg/L (≈ 6.74 µM)	> 10 mg/L	37%	–
COc1ccc(C(=O)Nc2nc3cc(OC)ccc3s2)cc1	> 10 mg/L	> 10 mg/L	> 10 mg/L	–	–
Cc1ccccc1NC(=O)Nc1nc2ccc(F)cc2s1	> 10 mg/L	> 10 mg/L	> 10 mg/L	–	–
Cc1cc(C)c2sc(NC(=O)c3ccc([N+](=O)[O-])cc3)nc2c1	0.29 mg/L (≈ 0.886 µM)	1.74 mg/L (≈ 5.32 µM)	1.32 mg/L (≈ 4.03 µM)	–	inactive
O=C(Nc1nc2ccc([N+](=O)[O-])cc2s1)c1ccc(C(F)(F)F)cc1	1.89 mg/L (≈ 5.15 µM)	2.1 mg/L (≈ 5.72 µM)	1.65 mg/L (≈ 4.49 µM)	–	–
COc1ccc2nc(NC(=O)c3ccc(C)cc3)sc2c1	> 10 mg/L	> 10 mg/L	> 10 mg/L	–	–
COc1cccc2sc(NC(=O)c3ccc(C#N)cc3)nc12	> 10 mg/L	> 10 mg/L	> 10 mg/L	–	–
COc1ccc2sc(NC(=O)c3ccc([N+](=O)[O-])cc3)nc2c1	> 10 mg/L	> 10 mg/L	> 10 mg/L	–	–
Cc1cc2nc(NC(=O)Nc3ccccc3C)sc2cc1C	0.1 mg/L (≈ 0.321 µM)	0.18 mg/L (≈ 0.578 µM)	0.18 mg/L (≈ 0.578 µM)	14.9%	–
COc1cccc2c1C(=O)c1c(O)c3c(c(O)c1C2=O)C[C@@](O)(C(=O)CO)C[C@@H]3O[C@H]1C[C@H](N)[C@H](O)[C@H](C)O1 [DOXORUBICIN]	0.39 mg/L (≈ 0.718 µM)	0.07 mg/L (≈ 0.129 µM)	0.11 mg/L (≈ 0.202 µM)	–	–
COc1ccc2sc(NC(=O)c3ccc(C#N)cc3)nc2c1	> 10 mg/L	> 10 mg/L	> 10 mg/L	–	–
COc1ccc2sc(NC(=O)c3ccc(C(F)(F)F)cc3)nc2c1	> 10 mg/L	> 10 mg/L	> 10 mg/L	–	–
O=C(Nc1ccccc1)Nc1nc2ccc(F)cc2s1	> 10 mg/L	> 10 mg/L	> 10 mg/L	–	–
COc1cccc2sc(NC(=O)c3ccc([N+](=O)[O-])cc3)nc12	> 10 mg/L	> 10 mg/L	> 10 mg/L	–	–
Cc1cc(C)c2sc(NC(=O)c3ccc(C(F)(F)F)cc3)nc2c1	0.45 mg/L (≈ 1.28 µM)	1.36 mg/L (≈ 3.88 µM)	1.4 mg/L (≈ 4 µM)	–	inactive
